Data published in ChEMBL document CHEMBL1275336, “Identification of a novel pyrrole derivative endowed with antimycobacterial activity and protection index comparable to that of the current antitubercular drugs streptomycin and rifampin” (Bioorg Med Chem, 2010).
In brackets after ≈: the same amount, converted by molar mass.

Tests used:
[1] = test system: Mycobacterium tuberculosis; assay: Antimycobacterial activity against rifampin-resistant Mycobacterium tuberculosis after 3 to 28 days by twofold dilution method; assay type: functional
In short: (§1)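 Twofold agar dilution in Middlebrook 7H11 with 10% OADC; plates held at 37 °C for 3 or 28 days. MIC is the lowest concentration giving complete inhibition of visible mycobacterial growth. Rifampin, streptomycin and BM521 served as references.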

[2] = test system: Mycobacterium tuberculosis; assay: Antimycobacterial activity against isoniazid-resistant Mycobacterium tuberculosis after 3 to 28 days by twofold dilution method; assay type: functional; in short: as §1

Row | SMILES | MIC [1] [µg/mL] | MIC [2] [µg/mL]
1 | CSc1ccc(-c2cc(CN3CCSCC3)c(C)n2-c2ccc(F)cc2)cc1 | 0.25 (≈ 0.606 µM) | > 16
2 | Cc1ccc(-c2cc(CN3CCSCC3)c(C)n2-c2ccc(F)cc2)cc1 | 0.5 (≈ 1.31 µM) | 32 (≈ 84.1 µM)
3 | CO[C@H]1/C=C/O[C@@]2(C)Oc3c(C)c(O)c4c(O)c(c(/C=N/N5CCN(C)CC5)c(O)c4c3C2=O)NC(=O)/C(C)=C\C=C\[C@H](C)[C@H](O)[C@@H](C)[C@@H](O)[C@@H](C)[C@H](OC(C)=O)[C@@H]1C [RIFAMPIN] | > 64 | 0.8 (≈ 0.972 µM)
4 | CN[C@@H]1[C@H](O[C@H]2[C@H](O[C@H]3[C@H](O)[C@@H](O)[C@H](N=C(N)N)[C@@H](O)[C@@H]3N=C(N)N)O[C@@H](C)[C@]2(O)C=O)O[C@@H](CO)[C@H](O)[C@H]1O [STREPTOMYCIN] | 0.5 (≈ 0.86 µM) | 0.5 (≈ 0.86 µM)
